Molecules are shown by their SMILES. Active and inactive are the calls of the source. No cut-off for these calls is given here.

Data set [1] relates to Staphylococcus aureus. In words: Antibacterial activity against methicillin resistant Staphylococcus aureus ATCC BAA-1556 incubated for 24 hrs by checkerboard assay. It counts as functional.
The next data set deals with Pseudomonas aeruginosa. In words: Antibacterial activity against Pseudomonas aeruginosa ATCC […] incubated for 24 hrs by checkerboard assay. It counts as functional.
Another data set deals with Klebsiella pneumoniae. In words: Antibacterial activity against Klebsiella pneumoniae ATCC BAA-1705 incubated for 24 hrs by checkerboard assay. The class given is functional.
A short description of data set [2]: Membrano-lytic effect in mammalian membrane mimic DOPC/cholesterol (10:1) large unilamellar vesicles assessed as calcein leakage measured at 50 microg/ml measured after 100 mins by multimode microplate reader assay. The class given is cell membranes. To be noted: dose 50.0 µg/ml. The method, boiled down:
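Calcein (70 mM) loaded into extruded 100 nm LUVs: DOPC:DOPG 7:3 (w/w) as the bacterial mimic, DOPC/cholesterol 10:1 (w/w) as the mammalian mimic. Free dye removed by gel filtration. Liposomes at 40 μM final lipid in PBS mixed 1:1 with peptide (5–50 μg/mL). Fluorescence (ex 490/em 520 nm) read every 10 min for 100 min; Triton X-100 defines 100% release. Triplicate.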

Data set [3] concerns Staphylococcus aureus. As to the kind of experiment: Induction of resistance development in Staphylococcus aureus ATCC 29213 assessed as increase in MIC by microtiter plate reader assay. It counts as functional, organism-based. In a few lines: (§1)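 Serial passage resistance assay with 2-fold microdilution MICs in 96-well plates. Each passage takes the well with the highest concentration still permitting growth, adjusts it to 0.5 McFarland, and dilutes it to a final 5 × 10^5 CFU/mL for the next passage. Eighteen passages; MIC recorded at each. Triplicate.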

Data set [4] relates to Staphylococcus aureus. In words: Induction of resistance development in methicillin resistant Staphylococcus aureus ATCC BAA-1556 assessed as increase in MIC by microtiter plate reader assay. It counts as functional, organism-based. In a few lines: as §1
Data set [5] has as its system Escherichia coli. As to the kind of experiment: Induction of resistance development in Escherichia coli ATCC 25922 assessed as increase in MIC by microtiter plate reader assay. The class given is functional, organism-based.
Data set [6] relates to Escherichia coli. In words: Induction of resistance development in Escherichia coli ATCC BAA-2452 assessed as increase in MIC by microtiter plate reader assay. It counts as functional, organism-based. The method, boiled down: as §1
Data set [7] can be described thus: Hemolytic activity in human RBC incubated for 2 hrs by spectrophotometric assay. The class given is toxicity, cell-based, Erythrocyte. To be noted: human red blood cells (RBC). In a few lines:
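Human RBCs with buffy coat removed, washed in PBS pH 7.4. Two-fold peptide dilutions in PBS mixed 1:1 with 4% (v/v) RBC suspension. Incubation 2 h at 37 °C without agitation, then centrifugation. Supernatant hemoglobin read at 567 nm. PBS set 0% and 1% Triton X-100 set 100% lysis. Triplicate.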

Data set [8] can be described thus: Therapeutic index, ratio of HC50 for human RBC to MIC for methicillin resistant Staphylococcus aureus ATCC BAA-1556. In a few lines:
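Human RBCs washed in PBS pH 7.4 and mixed 1:1 with two-fold peptide dilutions (4% v/v suspension), 2 h at 37 °C. Hemoglobin in supernatant read at 567 nm against PBS (0%) and 1% Triton X-100 (100%). HC50 is the concentration giving 50% hemolysis. Index is HC50 divided by MIC against MRSA.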

For `C[C@@H](O)[C@H]1C(=O)N2C(C(=O)O)=C(S[C@@H]3CN[C@H](C(=O)N(C)C)C3)[C@H](C)[C@H]12` [MEROPENEM], the MIC (usually the least concentration at which growth counts as inhibited) stood at 32 µg/mL in the data set with Staphylococcus aureus [1], 32 µg/mL in the data set on Pseudomonas aeruginosa and 256 µg/mL with Klebsiella pneumoniae.
For `CCCCCCCCCC(=O)N[C@@H](Cc1c[nH]c2ccccc12)C(=O)N[C@H](CC(N)=O)C(=O)N[C@@H](CC(=O)O)C(=O)N[C@@H]1C(=O)NCC(=O)N[C@@H](CCCN)C(=O)N[C@@H](CC(=O)O)C(=O)N[C@H](C)C(=O)N[C@@H](CC(=O)O)C(=O)NCC(=O)N[C@H](CO)C(=O)N[C@@H]([C@H](C)CC(=O)O)C(=O)N[C@@H](CC(=O)c2ccccc2N)C(=O)O[C@@H]1C`, the Activity in data set [2] is 7%. The outcome in the data set on Staphylococcus aureus [3], with Staphylococcus aureus [4], in the data set with Escherichia coli [5] and with Escherichia coli [6] was Active.
For the molecule `N=C(N)NCCC[C@@H]1NC(=O)[C@H](CCCNC(=N)N)NC(=O)[C@H](CCCNC(=N)N)NC(=O)[C@H](Cc2c[nH]c3ccccc23)NC(=O)[C@H](Cc2c[nH]c3ccccc23)NC(=O)[C@H](Cc2c[nH]c3ccccc23)NC(=O)[C@H](Cc2c[nH]c3ccccc23)NC(=O)[C@H](Cc2c[nH]c3ccccc23)NC(=O)[C@H](CCCNC(=N)N)NC1=O`, in [7], the HC50 (in general, the concentration that lyses half of the red blood cells) at 2 h is 100 µg/mL. Also, the TI in [8] worked out at 12.5.

(Values after ChEMBL document CHEMBL5236607, “Membrane-Active Cyclic Amphiphilic Peptides: Broad-Spectrum Antibacterial Activity Alone and in Combination with Antibiotics” (J Med Chem, 2022).)
